Data from ChEMBL document CHEMBL1154682, “Discovery of novel benzoxazinones as potent and orally active long chain fatty acid elongase 6 inhibitors” (J Med Chem, 2009).
pIC50: −log10 of the molar value. One block for each compound: values may come before it. Calls of active or inactive are those of the source. No cut-off for these calls is given here.

Tests used:
[1] = molecular target: T1, Very long chain fatty acid elongase 6 (Homo sapiens, UniProt Q9H5J4); experiment: Inhibition of human ELOVL6 expressed in Pichia pastoris using palmitoyl-CoA by long chain fatty acyl-CoA elongation assay
T1 sequence (Q9H5J4 whole entry): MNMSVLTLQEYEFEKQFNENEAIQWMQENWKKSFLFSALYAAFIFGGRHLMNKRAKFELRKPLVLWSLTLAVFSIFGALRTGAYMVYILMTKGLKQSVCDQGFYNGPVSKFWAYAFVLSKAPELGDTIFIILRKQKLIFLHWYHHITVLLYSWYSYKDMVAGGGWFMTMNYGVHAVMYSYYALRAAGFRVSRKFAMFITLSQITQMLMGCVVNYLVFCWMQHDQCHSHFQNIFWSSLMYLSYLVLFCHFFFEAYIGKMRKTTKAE
Outline: (§1)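 Microsomes (3 μg) from Pichia pastoris SMD1168 expressing FLAG-tagged human or mouse ELOVL6 were incubated 1 h at 37 °C in 100 mM potassium phosphate pH 6.5 with 40 μM palmitoyl-CoA, 20 μM malonyl-CoA plus [14C]-malonyl-CoA, 500 μM NADPH, 200 μM BSA and 1 μM rotenone. DMSO was 1.0% final. After HCl hydrolysis, filter-retained 14C was counted. IC50 came from nonlinear regression on % of control.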

[2] = molecular target: T2, Very long chain fatty acid elongase 6 (Mus musculus, UniProt Q920L5); experiment: Inhibition of mouse ELOVL6 expressed in Pichia pastoris using palmitoyl-CoA by long chain fatty acyl-CoA elongation assay; outline: as §1
T2 sequence (Q920L5 whole entry): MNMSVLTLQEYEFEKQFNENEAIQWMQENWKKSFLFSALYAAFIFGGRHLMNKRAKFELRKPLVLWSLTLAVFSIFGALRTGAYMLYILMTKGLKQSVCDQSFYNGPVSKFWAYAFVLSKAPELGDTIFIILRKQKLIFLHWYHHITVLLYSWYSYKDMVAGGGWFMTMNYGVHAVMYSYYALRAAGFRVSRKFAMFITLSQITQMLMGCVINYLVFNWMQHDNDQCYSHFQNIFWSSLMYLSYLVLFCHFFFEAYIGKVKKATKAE

[3] = molecular target: T2, Very long chain fatty acid elongase 6; experiment: Inhibition of ELOVL6 in mouse H2.35 cells assessed as elongation index; format: cell-based
Outline: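 Subconfluent mouse hepatoma H2.35 cells were kept at 33 °C in DMEM with 200 nM dexamethasone and 4% FBS. Lipids were hydrolysed in NaOH at 70 °C, and fatty acids extracted and quantified by radio-HPLC. Elongation index = (C18:0 + C18:1) / (C16:0 + C16:1).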

[4] = Unbound fraction in C57BL/6N mouse plasma; format: ADME, cell-free
Outline: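 Equilibrium dialysis was run with C57BL/6N mouse plasma adjusted to pH 7.4 and spiked with 1 μM compound, dialysed against PBS for 6 h at 37 °C. Both sides were analysed by LC-MS/MS. Unbound fraction = Cf/Cp × 100. Mean of n = 3.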

[5] = Plasma concentration in C57BL/6J mouse at 10 mg/kg, po after 2 hrs; format: ADME, organism-based; design: dose 10 mg/kg, route oral
Outline: (§2)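 Male C57BL/6J mice were given a single oral gavage of 10 mg/kg in 0.5% methylcellulose suspension. Abdominal-vein blood and liver were taken 2 h after dosing. Liver was homogenized in PBS pH 7.4. Plasma and homogenate were deproteinized with ethanol containing internal standard before analysis.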

[6] = Drug level in C57BL/6J mouse liver at 10 mg/kg, po after 2 hrs; format: ADME, organism-based; design: dose 10 mg/kg, route oral; settings: read-out: Drug uptake; outline: as §2
[7] = test system: Mus musculus; experiment: Reduction of elongation index of liver lipids in C57BL/6J mouse at 1 mg/kg, po; format: functional, organism-based; design: dose 1 mg/kg
Outline: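 Male C57BL/6J mice were dosed orally in 0.5% methylcellulose. [1-14C]palmitic acid, 10 μCi/body, was given intraperitoneally 1 h later. Liver was taken 2 h after dosing and saponified in KOH/ethanol at 70 °C. Labelled fatty acids were quantified by radio-HPLC, with elongation index C18/C16 expressed as % of control. Four mice per treatment.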

[8] = Plasma concentration in C57BL/6J mouse at 30 mg/kg, po twice daily after 3 days; format: ADME, organism-based; design: dose 30 mg/kg, route oral
[9] = test system: Mus musculus; experiment: Reduction of elongation index of total fatty acids in C57BL/6J mouse liver at 30 mg/kg, po twice daily for 3 days; format: functional, organism-based; design: dose 30 mg/kg
Outline: (§3)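 Male C57BL/6J mice received 30 mg/kg orally twice daily for 3 days. Liver and plasma were hydrolysed in NaOH/ethanol with C17:0 internal standard. Fatty acids were derivatized with 2-nitrophenylhydrazine and measured by HPLC-UV at 400 nm. Elongation index (C18/C16) was expressed as % of vehicle control. Six mice per group.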

[10] = test system: Mus musculus; experiment: Reduction of elongation index of total fatty acids in C57BL/6J mouse plasma at 30 mg/kg, po twice daily for 3 days; format: functional, organism-based; design: dose 30 mg/kg; outline: as §3
[11] = molecular target: T3, Very long chain fatty acid elongase 1 (Homo sapiens, UniProt Q9BW60); experiment: Inhibition of human ELOVL1
T3 sequence (Q9BW60 whole entry): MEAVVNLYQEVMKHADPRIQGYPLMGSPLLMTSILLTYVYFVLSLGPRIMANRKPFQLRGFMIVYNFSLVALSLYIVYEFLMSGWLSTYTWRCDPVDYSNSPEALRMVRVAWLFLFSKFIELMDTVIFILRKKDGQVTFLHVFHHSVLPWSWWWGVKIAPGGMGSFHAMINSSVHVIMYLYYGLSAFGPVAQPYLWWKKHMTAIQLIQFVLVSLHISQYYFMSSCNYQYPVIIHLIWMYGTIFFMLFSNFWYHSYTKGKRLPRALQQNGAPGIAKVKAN
Outline: (§4)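 Microsomes were prepared from Pichia pastoris SMD1168 expressing FLAG-tagged human or mouse ELOVL. Incubation ran 1 h at 37 °C in 100 mM potassium phosphate pH 6.5 with 200 μM BSA, 500 μM NADPH, 1 μM rotenone, 20 μM malonyl-CoA plus [14C]-malonyl-CoA, and acyl-CoA: ELOVL1 and ELOVL3, 10 μM stearoyl-CoA; ELOVL2, 10 μM arachidonoyl-CoA; ELOVL5, 40 μM arachidonoyl-CoA. DMSO was 1.0% final. Products were acid-hydrolysed and filter-bound radioactivity counted.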

[12] = molecular target: T4, Very long chain fatty acid elongase 2 (Homo sapiens, UniProt Q9NXB9); experiment: Inhibition of human ELOVL2; outline: as §4
T4 sequence (Q9NXB9 whole entry): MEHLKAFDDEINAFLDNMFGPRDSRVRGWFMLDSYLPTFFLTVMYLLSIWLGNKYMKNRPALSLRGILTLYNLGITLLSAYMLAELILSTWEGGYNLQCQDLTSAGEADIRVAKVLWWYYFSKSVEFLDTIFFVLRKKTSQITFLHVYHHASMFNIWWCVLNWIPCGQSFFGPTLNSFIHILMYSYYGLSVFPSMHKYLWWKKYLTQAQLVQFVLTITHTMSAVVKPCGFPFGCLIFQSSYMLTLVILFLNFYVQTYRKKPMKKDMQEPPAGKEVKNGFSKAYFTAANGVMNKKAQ

[13] = molecular target: T5, Very long chain fatty acid elongase 3 (Homo sapiens, UniProt Q9HB03); experiment: Inhibition of human ELOVL3; outline: as §4
T5 sequence (Q9HB03 whole entry): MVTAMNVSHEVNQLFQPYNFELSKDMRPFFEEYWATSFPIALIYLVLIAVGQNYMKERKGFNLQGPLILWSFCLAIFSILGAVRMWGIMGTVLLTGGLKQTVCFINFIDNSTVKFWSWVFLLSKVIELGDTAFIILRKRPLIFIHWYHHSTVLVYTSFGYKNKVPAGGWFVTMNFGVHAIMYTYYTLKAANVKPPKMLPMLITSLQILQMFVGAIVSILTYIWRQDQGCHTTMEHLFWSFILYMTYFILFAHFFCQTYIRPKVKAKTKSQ

[14] = molecular target: T6, Very long chain fatty acid elongase 5 (Homo sapiens, UniProt Q9NYP7); experiment: Inhibition of human ELOVL5; outline: as §4
T6 sequence (Q9NYP7 whole entry): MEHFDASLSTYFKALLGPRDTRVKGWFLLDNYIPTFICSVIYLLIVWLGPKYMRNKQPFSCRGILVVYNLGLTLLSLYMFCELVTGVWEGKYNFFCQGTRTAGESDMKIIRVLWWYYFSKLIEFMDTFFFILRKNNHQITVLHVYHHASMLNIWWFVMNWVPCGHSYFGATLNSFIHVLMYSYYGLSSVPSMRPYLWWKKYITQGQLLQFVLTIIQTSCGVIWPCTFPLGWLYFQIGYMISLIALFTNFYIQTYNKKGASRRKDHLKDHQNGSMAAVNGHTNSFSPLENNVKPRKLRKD

[15] = molecular target: T7, Very long chain fatty acid elongase 3 (Mus musculus, UniProt O35949); experiment: Inhibition of mouse ELOVL3; outline: as §4
T7 sequence (O35949 whole entry): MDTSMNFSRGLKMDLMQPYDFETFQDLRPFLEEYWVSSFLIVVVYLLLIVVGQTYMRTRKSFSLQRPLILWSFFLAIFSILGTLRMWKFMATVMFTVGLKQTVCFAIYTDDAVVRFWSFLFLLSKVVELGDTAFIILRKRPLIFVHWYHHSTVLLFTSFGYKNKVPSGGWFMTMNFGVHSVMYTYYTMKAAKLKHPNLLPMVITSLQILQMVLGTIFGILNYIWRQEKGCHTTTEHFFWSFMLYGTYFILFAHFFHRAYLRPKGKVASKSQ

[16] = Plasma clearance in Sprague-Dawley rat at 1 mg/kg, iv and 3 mg/kg, po; format: ADME, organism-based
Outline: (§5)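 Male SD rats, single dose: iv 1 mg/kg in PEG400/EtOH/H2O 50/10/40 or oral gavage 3 mg/kg in 0.5% methylcellulose suspension. Plasma was sampled at multiple time points up to 24 h, deproteinized with ethanol containing internal standard, and assayed. Values are means of n = 3 animals. Bioavailability was taken from AUC0-∞ after iv versus po.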

[17] = Volume of distribution at steady state in Sprague-Dawley rat at 1 mg/kg, iv; format: ADME, organism-based; design: dose 1 mg/kg, route intravenous; settings: in vivo, read-out: Vdss; outline: as §5
[18] = Half life in Sprague-Dawley rat at 1 mg/kg, iv; format: ADME, organism-based; design: dose 1 mg/kg, route intravenous; settings: in vivo; outline: as §5
[19] = Cmax in Sprague-Dawley rat at 1 mg/kg, iv and 3 mg/kg, po; format: ADME, organism-based; settings: in vivo; outline: as §5
[20] = AUC (0 to infinity) in Sprague-Dawley rat at 1 mg/kg, iv and 3 mg/kg, po; format: ADME, organism-based; settings: plasma; outline: as §5
[21] = Oral bioavailability in Sprague-Dawley rat at 3 mg/kg; format: ADME, organism-based; settings: in vivo; outline: as §5
[22] = Plasma concentration in C57BL/6J mouse at 30 mg/kg, po after 2 hrs; format: ADME, organism-based; design: dose 30 mg/kg, route oral; settings: read-out: Concentration_plasma
Outline: (§6)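 Male C57BL/6J mice were given a single oral gavage of 30 mg/kg in 0.5% methylcellulose suspension. Plasma was sampled at 2, 4, 8 and 24 h, deproteinized with ethanol containing internal standard, and assayed. Values are means of n = 3 animals.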

[23] = Plasma concentration in C57BL/6J mouse at 30 mg/kg, po after 4 hrs; format: ADME, organism-based; design: dose 30 mg/kg, route oral; settings: read-out: Concentration_plasma; outline: as §6
[24] = Plasma concentration in C57BL/6J mouse at 30 mg/kg, po after 8 hrs; format: ADME, organism-based; design: dose 30 mg/kg, route oral; settings: read-out: Concentration_plasma; outline: as §6
[25] = Plasma concentration in C57BL/6J mouse at 1 mg/kg, po after 2 hrs; format: ADME, organism-based; design: dose 1 mg/kg, route oral

Compound: CC(C)C1(COC(=O)Nc2ccc(F)cc2)OC(=O)Nc2ccc(Cl)cc21 (configuration not stated)
- pIC50 [1]: 5.30

Compound: O=C(Nc1ccc(F)cc1)OCC1(C2CC2)OC(=O)Nc2ccc(Cl)cc21 (configuration not stated)
- pIC50 [1]: 5.85

Compound: O=C(NCC1(C(F)(F)F)OC(=O)Nc2ccc(Cl)cc21)Nc1ccc(F)cc1 (single isomer, unassigned; (-))
- pIC50 [2]: 7.51
- pIC50 [3]: 6.42
- fraction unbound [4]: 0.005

Compound: O=C1Nc2ccc(Cl)cc2C(CNC(=O)c2ccc(-c3ccccc3)cc2)(C(F)(F)F)O1 (configuration not stated)
- pIC50 [1]: < 5.00

Second part, led by results:

- pIC50 [2]: 7.85
- pIC50 [3]: 8.44
- fraction unbound [4]: 0.107
- concentration at 2 h [5]: 660 nM
- concentration at 2 h [6]: 12.5 µM
- concentration at 72 h [8]: > 540 nM
- pIC50 [11]: 5.15
- pIC50 [12]: < 5.00
- pIC50 [13]: 6.89
- pIC50 [14]: < 5.00
- pIC50 [15]: 7.72
- clearance [16]: 11 mL/min/kg
- Vd [17]: 0.7 L/kg
- half-life [18]: 114 min
- Cmax [19]: 2400 nM
- AUC(0-inf) [20]: 4.69 µM·h
- bioavailability [21]: 30%
- concentration at 2 h [22]: 11.7 µM
- concentration at 4 h [23]: 3.7 µM
- concentration at 8 h [24]: 700 nM
- concentration at 2 h [25]: 540 nM
Compound: O=C1Nc2ccc(-c3ccn[nH]3)cc2[C@](CNC(=O)c2ccc(F)cc2)(C(F)(F)F)O1
- Activity [7]: Active
- Activity [9]: Active
- Activity [10]: inactive

- pIC50 [2]: 7.70
- pIC50 [3]: 7.30
Compound: O=C1Nc2ccc(-c3cn[nH]c3)cc2C(CNC(=O)c2ccc(F)cc2)(C(F)(F)F)O1 (single isomer, unassigned; (+))
